Compound activity deposited in PubChem BioAssay by several laboratories.
UCH37 inh: human UCH37 deubiquitinating enzyme inhibition | Q9Y5K5 | purified proteasome/UCH37, Ub-AMC cleavage fluorescence | inhibition, % (test concentration not listed) | hit rate 0.33% among 330,000 | AID 588478;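 active = mean inhibition over replicate wells above about 20%, limit read from the data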
Target sequence (Q9Y5K5 whole entry, looked up): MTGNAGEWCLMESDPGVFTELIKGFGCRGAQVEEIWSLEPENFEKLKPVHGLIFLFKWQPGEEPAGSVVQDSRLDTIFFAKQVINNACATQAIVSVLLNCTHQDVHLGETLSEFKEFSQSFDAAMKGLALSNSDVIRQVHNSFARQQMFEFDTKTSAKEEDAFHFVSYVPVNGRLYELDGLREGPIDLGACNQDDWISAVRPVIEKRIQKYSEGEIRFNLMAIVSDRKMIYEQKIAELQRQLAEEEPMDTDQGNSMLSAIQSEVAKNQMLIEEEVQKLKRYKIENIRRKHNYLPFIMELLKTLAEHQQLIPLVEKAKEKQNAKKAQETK
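Signal – fluorescence, ex 355 nm, em 460 nm · System – Proteasome-bound UCH37 · Input – 0.15 nM proteasome as dispensed · Timing – 30 min preincubation with enzyme, 25 min cleavage at room temperature · Read-out basis – percent inhibition of cleavage signal versus uninhibited and no-proteasome wells · Medium – Tris-HCl pH 7.4 with ATP-MgCl2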
Cardio protect: protects H9c2 cardiomyocytes from peroxide injury; AID 588492; H2O2 injury protection, ATPLite, 2 h; hit rate 0.63% among 360,000; protection from H2O2 cell death, % at 20 µM;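 active = compounds giving at least 50% protection of heart cells from peroxide-induced death in the single-dose screen, raw or plate-pattern-corrected value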
CRFR2-BP ag: agonists of human CRF-binding protein/CRF-R2 receptor complex; activation, % at 13.2 µM; HEK293 CRF-R2/CRF-BP, calcium dye fluorescence (FLIPR); percent of saturating CRF peptide response; AID 588473; hit rate 0.46% among 350,000;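 active = activation of at least 50%, plus an integration ratio under a set limit after plate pattern correction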
iPSC survival up: enhancers of human iPSC single-cell survival | hit rate 0.044% among 360,000 | survival enhancement, % at 20 µM | hiPSC single-cell survival, ATPlite luminescence; 100% = ROCK inhibitor wells, 0% = DMSO; in the data active = survival enhancement above about 18%;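 also: cells exposed to compounds for 16 hours before the ATP read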
MIN6 prolif: induces beta-cell replication in MIN6 cells | MIN6 cells proliferation, ATPlite luminescence, 48 h; cells starved in 0.2% serum; 100% = growth in 10% serum | proliferation, % at 10 µM | hit rate 0.29% among 330,000 | AID 2380;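 active = compounds whose signal lies at least 3.5 SD above the mean of all wells on their plate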
CRFR2-BP antag: CRF-BP/CRF-R2 complex antagonism | inhibition, % at 11.8 µM | AID 588475 | hit rate 0.59% among 350,000 | HEK293 CRF-R2/CRF-BP, CRF-induced calcium fluorescence;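 active = inhibition of the ligand-induced calcium signal above about 50% at the single tested concentration, limit read from the data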
A number is an active result; n = inactive; x = not tested or not shown. Compounds with a hit are over-represented: about 2.1% of the library has one in this group of screens.

SMILES	UCH37 inh	Cardio protect	CRFR2-BP ag	iPSC survival up	MIN6 prolif	CRFR2-BP antag
Cc1cc(C)c2c(c1)C(=NNC(=O)c1ccc(O)cc1)CCC2	n	x	x	x	x	x
CCOC(=O)c1ccc(NC(=S)Nc2ccc(C)cc2)cc1	n	n	n	n	n	n
O=C(Nc1cc(Cl)ccc1Cl)C1Cc2ccccc2OC1=NO (stereo unspecified)	n	x	x	x	x	x
COC(=O)c1sc(NC(=S)NC(=O)c2cccc(C)c2)nc1C	n	n	65	n	n	n
CCC(=O)NC(c1cccs1)c1cc([N+](=O)[O-])c2cccnc2c1OC (stereo unspecified)	x	n	x	n	x	x
O=[N+]([O-])c1cccc(C=NNC2=NS(=O)(=O)c3ccccc32)c1	n	x	x	x	x	x
CCOc1ccc(-n2cnnn2)cc1S(=O)(=O)NC1CC1	n	n	n	n	n	n
COc1ccc(CC(=O)NC(=S)Nc2cccc(C)c2)cc1	n	n	58	n	n	n
Cc1ccc(NC(=O)CCC(=O)N/N=C/c2coc3ccccc3c2=O)cc1	x	n	n	n	n	n
CC(=O)Oc1cccc(N2C(=O)C3C4C=CC(C4)C3C2=O)c1 (stereo unspecified)	n	n	n	n	n	n
COC(=O)c1cc2sc(Cl)cc2n1CC(=O)Nc1ccc(OC)c(OC)c1OC	n	n	55	n	n	n
Cc1[nH]c(C)c(S(=O)(=O)N2CCN(c3cccc(Cl)c3)CC2)c1C(=O)N1CCCC1	n	n	n	n	n	n
CN(C)c1ccc(C=C2SC(=S)NC2=O)cc1	n	n	132	n	x	n
CC(=O)OCCn1c(C)[n+](CCOC(C)=O)c2cc(Cl)c(Cl)cc21	n	n	n	n	n	n
Cc1ccc(C(C(=O)NCc2ccccc2)N(Cc2ccco2)C(=O)c2snc(C(N)=O)c2N)o1 (stereo unspecified)	n	61	n	n	n	n
CC(=O)N(C)/C=C1\Sc2ccccc2C1=O	n	n	n	n	n	n
COc1cc(C(CC(=O)N2CCCC2)c2c(OC)cc(OC)c3ccc(=O)oc23)cc(OC)c1OC (stereo unspecified)	n	n	n	n	n	n
O=C1CC(c2ccccc2)CN1S(=O)(=O)c1ccccc1 (stereo unspecified)	n	n	n	n	n	65
Cc1ccc2c3c(cccc13)-c1ccccc1C2=O	n	n	n	n	n	n
CC(C)c1ccc(C=NNC(=O)CN(c2cccc(Cl)c2Cl)S(C)(=O)=O)cc1	n	x	x	x	x	x
Cc1cc(/C=C(/C#N)C(=O)O)c(C)n1-c1cccc2ccccc12	n	n	n	n	n	75.7
CC(C)(C)c1ccc(NC(=O)COC(=O)c2ccc([N+](=O)[O-])s2)cc1	n	n	n	n	x	n
Brc1ccc(-c2nn3c(-c4ccccn4)nnc3s2)o1	n	52	n	n	n	n
CC1=C(C(=O)NCc2ccc(Cl)cc2)C2(CCC(C)CC2)OC1=O (stereo unspecified)	n	n	n	n	n	n
Nc1nnc(SCc2cc3c(cc2Cl)OCO3)s1	n	n	n	n	n	59
SMILES	UCH37 inh	Cardio protect	CRFR2-BP ag	iPSC survival up	MIN6 prolif	CRFR2-BP antag
O=C(CN1CCN(c2ccccn2)CC1)Nc1ccc([N+](=O)[O-])cc1C(=O)Nc1ccccc1F	n	63	n	n	n	n
CC(=NNc1cc(-c2ccccc2)nc(-c2ccccc2)n1)c1ccc(O)c(C)c1	n	x	x	x	x	x
COc1cccc2c1C(=O)c1c(O)c3c(c(O)c1C2=O)C[C@@](O)(C(C)=O)C[C@@H]3O[C@H]1C[C@H](N)[C@H](O)[C@H](C)O1	n	n	83	n	x	n
O=C(O)c1ccc(Cl)c(NC(=S)NC(=O)c2cccc(COc3ccccc3)c2)c1	x	n	n	n	n	52
CCOC(=O)Cn1cc(C=NN2C(=O)C3C4C=CC(C4)C3C2=O)c2ccccc21 (stereo unspecified)	n	x	x	x	x	x
CCOC(=O)C1CCCN(C(=O)c2cc3c(-c4cccc(OC)c4)nn(C)c3s2)C1 (stereo unspecified)	n	n	n	n	n	n
Cc1nn(-c2ccccc2)c(C)c1C=Nn1c(-c2ccc(C(C)(C)C)cc2)n[nH]c1=S	n	x	x	x	x	x
Cc1[nH]c2ccccc2c1C(=O)CSc1nc2ccccc2[nH]1	n	66	n	n	n	n
Cc1nn(-c2ccccc2)c(N2CCCC2)c1C=NNC(=O)c1cc(-c2ccccn2)nc2ccccc12	n	x	x	x	x	x
O=C(NN=Cc1ccco1)C1(O)c2ccccc2-c2ccccc21	n	x	x	x	x	x
O=C(O)COc1ccc(C=NNC(=O)C2CCCN2S(=O)(=O)c2ccc(Cl)cc2)cc1 (stereo unspecified)	n	x	x	x	x	x
c1cncc(-c2cn(C[C@H]3CC[C@@H]([C@@H]4CC[C@H](Cn5cc(-c6cccnc6)nn5)O4)O3)nn2)c1	25	n	n	n	n	n
CCN1CCN(c2ccc(S(=O)(=O)N3CCCCC3)cc2NC(=O)/C=C/c2cccc(OC)c2OC)CC1	n	n	n	n	n	106
O=C(CCc1nc2ccccc2c(=O)[nH]1)NNC(=O)c1ccc(Cl)cc1	n	61	n	n	n	n
